Values belong to the compound of their own block, whether it stands above or below them. Calls of active or inactive are those of the source. The calls are words filed in the database; no cut-off is given here.
Columns and labels:
[1] = biological target: T1, M-phase inducer phosphatase 1 (Homo sapiens) (UniProt P30304); assay: Inhibition of recombinant phosphatase activity of Cdc25A catalytic domain expressed in Escherichia coli BL21(DE3) using OMFP as substrate at 100 uM after 15 mins by fluorimetric assay
T1 sequence (whole entry): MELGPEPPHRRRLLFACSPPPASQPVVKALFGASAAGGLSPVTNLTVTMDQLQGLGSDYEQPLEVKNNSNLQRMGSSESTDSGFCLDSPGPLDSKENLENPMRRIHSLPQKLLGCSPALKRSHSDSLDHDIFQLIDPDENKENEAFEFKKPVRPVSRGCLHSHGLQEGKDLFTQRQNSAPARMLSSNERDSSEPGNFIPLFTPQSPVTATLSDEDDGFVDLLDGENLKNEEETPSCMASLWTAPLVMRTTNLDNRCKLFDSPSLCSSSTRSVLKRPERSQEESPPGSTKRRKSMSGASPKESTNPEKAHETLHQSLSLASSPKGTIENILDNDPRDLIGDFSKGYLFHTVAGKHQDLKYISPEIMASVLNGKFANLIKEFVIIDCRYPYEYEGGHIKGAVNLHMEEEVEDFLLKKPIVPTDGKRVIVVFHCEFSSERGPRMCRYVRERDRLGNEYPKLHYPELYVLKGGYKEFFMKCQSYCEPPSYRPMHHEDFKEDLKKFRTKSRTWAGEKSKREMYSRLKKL

[2] = biological target: T2, M-phase inducer phosphatase 2 (Homo sapiens) (UniProt P30305); assay: Inhibition of recombinant phosphatase activity of Cdc25B catalytic domain expressed in Escherichia coli BL21(DE3) using OMFP as substrate at 100 uM after 15 mins by fluorimetric assay
T2 sequence (whole entry): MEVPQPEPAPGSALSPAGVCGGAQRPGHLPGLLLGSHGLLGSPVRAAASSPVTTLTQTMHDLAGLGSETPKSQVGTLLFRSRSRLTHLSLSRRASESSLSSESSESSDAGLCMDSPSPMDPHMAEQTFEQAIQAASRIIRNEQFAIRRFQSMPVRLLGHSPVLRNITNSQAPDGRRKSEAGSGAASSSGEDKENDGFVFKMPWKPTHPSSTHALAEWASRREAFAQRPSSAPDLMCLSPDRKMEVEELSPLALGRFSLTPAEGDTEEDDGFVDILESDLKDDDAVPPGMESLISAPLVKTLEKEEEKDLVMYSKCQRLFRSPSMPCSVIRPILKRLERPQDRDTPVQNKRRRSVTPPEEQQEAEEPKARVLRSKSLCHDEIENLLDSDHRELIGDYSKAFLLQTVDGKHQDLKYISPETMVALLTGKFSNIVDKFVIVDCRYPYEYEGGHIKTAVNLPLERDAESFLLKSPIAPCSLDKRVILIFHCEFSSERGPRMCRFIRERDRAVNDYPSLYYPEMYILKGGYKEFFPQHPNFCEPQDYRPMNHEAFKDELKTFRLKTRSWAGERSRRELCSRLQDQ

[3] = biological target: T3, M-phase inducer phosphatase 3 (Homo sapiens) (UniProt P30307); assay: Inhibition of recombinant phosphatase activity of Cdc25C catalytic domain expressed in Escherichia coli BL21(DE3) using OMFP as substrate at 100 uM after 15 mins by fluorimetric assay
T3 sequence (whole entry): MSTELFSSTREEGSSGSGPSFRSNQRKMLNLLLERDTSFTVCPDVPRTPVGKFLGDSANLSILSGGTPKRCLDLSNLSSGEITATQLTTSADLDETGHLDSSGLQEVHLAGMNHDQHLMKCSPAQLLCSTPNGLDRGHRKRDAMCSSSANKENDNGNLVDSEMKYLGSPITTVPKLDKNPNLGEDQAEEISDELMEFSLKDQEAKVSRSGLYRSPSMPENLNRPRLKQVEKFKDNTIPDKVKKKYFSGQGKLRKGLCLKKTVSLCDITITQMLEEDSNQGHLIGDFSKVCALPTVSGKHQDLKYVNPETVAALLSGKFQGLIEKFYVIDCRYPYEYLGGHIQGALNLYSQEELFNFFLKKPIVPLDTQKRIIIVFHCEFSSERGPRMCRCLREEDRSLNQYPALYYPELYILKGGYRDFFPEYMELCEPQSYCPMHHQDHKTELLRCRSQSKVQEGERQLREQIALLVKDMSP

[4] = biological target: T2, M-phase inducer phosphatase 2 (Homo sapiens); assay: Reversible inhibition of recombinant phosphatase activity of Cdc25B catalytic domain expressed in Escherichia coli BL21(DE3) assessed as residual activity of enzyme measured after 10 fold dilution at 100 uM preincubated for 20 mins
In short: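 Cdc25B (0.5 μg) preincubated 20 min at room temperature with 100 μM inhibitor or DMSO vehicle, then diluted 10-fold. Residual phosphatase activity was read after adding OMFP substrate and expressed as percent of the untreated control. Mean ± SD of three determinations.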

[5] = biological target: T2, M-phase inducer phosphatase 2 (Homo sapiens); assay: Inhibition of recombinant phosphatase activity of Cdc25B catalytic domain expressed in Escherichia coli BL21(DE3) using OMFP as substrate by spectrofluorimetric analysis
MCF7 [6] = assay: Growth inhibition against human MCF7 cells expressing Cdc25A-C assessed as cell viability at 20 uM after 72 hrs by MTS assay; assay type: functional, cell-based
In short: (§1)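 MCF-7 breast, PC-3 prostate and K562 leukaemia cells treated 72 h with inhibitor or DMSO vehicle control, then cell viability measured. Values are mean ± SD of three experiments; significance by Student's t test, p ≤ 0.05.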

PC-3 [7] = assay: Growth inhibition against human PC3 cells expressing Cdc25A-C assessed as cell viability at 20 uM after 72 hrs by MTS assay; assay type: functional, cell-based; in short: as §1
K562 [8] = assay: Growth inhibition against human K562 cells expressing Cdc25A-C assessed as cell viability at 20 uM after 72 hrs by MTS assay; assay type: functional, cell-based; in short: as §1
K562 [9] = assay: Increase of ROS level in human K562 cells expressing Cdc25A-C using H2DCFDA at 20 uM after 30 mins by flow cytometry; assay type: functional, cell-based
MCF7 [10] = assay: Cell cycle arrest in human MCF7 cells assessed as accumulation at G1 phase at 20 uM after 24 hrs by propidium iodide staining-based flow cytometry (reference value: 81.3 +/- 0.01%); assay type: functional
MCF7 [11] = assay: Cell cycle arrest in human MCF7 cells assessed as accumulation at G2/M phase at 20 uM after 24 hrs by propidium iodide staining-based flow cytometry (reference value: 9.4 +/- 0.04%); assay type: functional
MCF7 [12] = assay: Cell cycle arrest in human MCF7 cells assessed as accumulation at S phase at 20 uM after 24 hrs by propidium iodide staining-based flow cytometry (reference value: 9.35%); assay type: functional
K562 [13] = assay: Increase of ROS level in human K562 cells expressing Cdc25A-C using H2DCFDA at 20 uM after 30 mins by flow cytometry in presence of DTT; assay type: functional, cell-based
PC-3 [14] = assay: Increase of ROS level in human PC3 cells expressing Cdc25A-C using H2DCFDA at 20 uM after 30 mins by flow cytometry; assay type: functional, cell-based
PC-3 [15] = assay: Increase of ROS level in human PC3 cells expressing Cdc25A-C using H2DCFDA at 20 uM after 30 mins by flow cytometry in presence of DTT; assay type: functional, cell-based
MCF7 [16] = assay: Cell cycle arrest in human MCF7 cells assessed as accumulation at G1 phase at 20 uM after 48 hrs by propidium iodide staining-based flow cytometry (reference value: 64.5 +/- 0.02%); assay type: functional
MCF7 [17] = assay: Cell cycle arrest in human MCF7 cells assessed as accumulation at S phase at 20 uM after 48 hrs by propidium iodide staining-based flow cytometry (reference value: 14.5 +/- 0.01%); assay type: functional
MCF7 [18] = assay: Cell cycle arrest in human MCF7 cells assessed as accumulation at G2/M phase at 20 uM after 48 hrs by propidium iodide staining-based flow cytometry (reference value: 21 +/- 0.04%); assay type: functional
[19] = biological target: T2, M-phase inducer phosphatase 2 (Homo sapiens); details: 400 uM
[20] = biological target: T2, M-phase inducer phosphatase 2 (Homo sapiens); details: K562, 20 uM
MCF7 [21] = assay: Growth inhibition against human MCF7 cells expressing Cdc25A-C assessed as cell viability at 400 uM after 72 hrs by MTS assay; assay type: functional, cell-based; in short: as §1
PC-3 [22] = assay: Growth inhibition against human PC3 cells expressing Cdc25A-C assessed as cell viability at 400 uM after 72 hrs by MTS assay; assay type: functional, cell-based; in short: as §1
K562 [23] = assay: Growth inhibition against human K562 cells expressing Cdc25A-C assessed as cell viability at 400 uM after 72 hrs by MTS assay; assay type: functional, cell-based; in short: as §1
MCF7 [24] = assay: Cell cycle arrest in human MCF7 cells assessed as accumulation at G2/M phase at 400 uM after 24 hrs by propidium iodide staining-based flow cytometry (reference value: 9.4 +/- 0.04%); assay type: functional
MCF7 [25] = assay: Cell cycle arrest in human MCF7 cells assessed as accumulation at S phase at 400 uM after 24 hrs by propidium iodide staining-based flow cytometry (reference value: 9.35%); assay type: functional
MCF7 [26] = assay: Cell cycle arrest in human MCF7 cells assessed as accumulation at G1 phase at 400 uM after 24 hrs by propidium iodide staining-based flow cytometry (reference value: 81.3 +/- 0.01%); assay type: functional
[27] = biological target: T2, M-phase inducer phosphatase 2 (Homo sapiens); assay: Inhibition of Cdc25B in human K562 cells assessed as increase in Cdk1 phosphorylation at 400 uM after 24 hrs by Western blot analysis; assay type: cell-based
In short: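 K562 cells treated 24 h with inhibitor or DMSO vehicle, lysed, and Western blotted with anti-phospho-Cdk1 (Y15) antibody; total Cdk1 detected as loading control.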

MCF7 [28] = assay: Cell cycle arrest in human MCF7 cells assessed as accumulation at G1 phase at 400 uM after 48 hrs by propidium iodide staining-based flow cytometry (reference value: 64.5 +/- 0.02%); assay type: functional
MCF7 [29] = assay: Cell cycle arrest in human MCF7 cells assessed as accumulation at S phase at 400 uM after 48 hrs by propidium iodide staining-based flow cytometry (reference value: 14.5 +/- 0.01%); assay type: functional
MCF7 [30] = assay: Cell cycle arrest in human MCF7 cells assessed as accumulation at G2/M phase at 400 uM after 48 hrs by propidium iodide staining-based flow cytometry (reference value: 21 +/- 0.04%); assay type: functional
[31] = biological target: T2, M-phase inducer phosphatase 2 (Homo sapiens); assay: Reversible inhibition of recombinant phosphatase activity of Cdc25B catalytic domain expressed in Escherichia coli BL21(DE3) assessed as residual activity of enzyme measured after 10 fold dilution at 100 uM preincubated for 20 mins

SMILES: O=C(O)CCc1c2ccc(=O)c(O)c-2oc2c(O)c(O)ccc12
inhibition [1]: 100%
inhibition [2]: 99%
inhibition [3]: 99%
inhibition [4]: Active
inhibition [5]: Dose-dependent effect
growth inhibition (GI) (MCF7 [6]): Active
growth inhibition (GI) (PC-3 [7]): Active
growth inhibition (GI) (K562 [8]): Active
Activity (K562 [9]): Active
Activity (MCF7 [10]): 68.8%
Activity (MCF7 [11]): 18.1%
Activity (MCF7 [12]): 13.1%
Activity (K562 [13]): inactive
Activity (PC-3 [14]): Active
Activity (PC-3 [15]): inactive
Activity (MCF7 [16]): 92.8%
Activity (MCF7 [17]): 2.6%
Activity (MCF7 [18]): 4.6%
inhibition [19]: Active
inhibition [20]: Active

inhibition [1]: 46%
inhibition [2]: 41%
inhibition [3]: 55%
inhibition [5]: Dose-dependent effect
inhibition [27]: Active
inhibition [31]: Active
SMILES: COc1ccc(Cc2ccc3nc(O)cc(C)c3c2)cc1S(=O)(=O)O
growth inhibition (GI) (MCF7 [21]): Active
growth inhibition (GI) (PC-3 [22]): Active
growth inhibition (GI) (K562 [23]): Active
Activity (MCF7 [24]): 5.6%
Activity (MCF7 [25]): 3.3%
Activity (MCF7 [26]): 91.1%
Activity (MCF7 [28]): 93.5%
Activity (MCF7 [29]): 3.2%
Activity (MCF7 [30]): 3.3%

— ChEMBL document CHEMBL2057126, “Discovery of new inhibitors of Cdc25B dual specificity phosphatases by structure-based virtual screening” (J Med Chem, 2012)
